In the library only some 4.3% were active in any assay of this set; here they are far more common.
CHO parental Ca = signal in parental CHO cells, OX1R antagonist counter-screen; inhibition, % at 5.6 µM; parental CHO-K1, ATP-induced calcium, Fluo-8 fluorescence; AID 463079; hit rate 0.63% among 330,000;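 active means inhibition above that plate's mean sample inhibition plus 3 SD, cut at about 26% in these data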;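 further: 0% = ATP-challenged DMSO wells and 100% = DMSO wells without ATP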
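material = parental CHO cells | also added = ATP as calcium-mobilizing challenge | dosing = single point at 5.6 µM | detection = intracellular calcium via Fluo-8 no-wash fluorescent dye | read-out = % inhibition | benchmarks = low control ATP plus DMSO, high control DMSO only | repeats = one well per compound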
TAAR1 agonist = human TAAR1 agonism. Q96RJ0. CHO RD-HGA16 TAAR1, Fluo-8 calcium fluorescence; vehicle wells 0%, saturating PEA agonist 100%. activation, % at 3 µM. hit rate 0.99% among 360,000;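 active means activation above the mean activation of all test compounds in the run plus 3 SD, cut at about 38% in these data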
Target sequence (Q96RJ0 whole entry, looked up): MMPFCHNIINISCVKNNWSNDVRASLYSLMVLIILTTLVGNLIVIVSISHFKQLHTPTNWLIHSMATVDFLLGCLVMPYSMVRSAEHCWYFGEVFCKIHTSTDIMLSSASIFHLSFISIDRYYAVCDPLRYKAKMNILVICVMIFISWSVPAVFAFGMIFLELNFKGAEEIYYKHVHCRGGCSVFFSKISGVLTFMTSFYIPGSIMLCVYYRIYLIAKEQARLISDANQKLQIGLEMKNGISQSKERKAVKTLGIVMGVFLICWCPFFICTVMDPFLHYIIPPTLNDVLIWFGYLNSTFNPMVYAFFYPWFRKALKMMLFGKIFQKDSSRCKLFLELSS
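Assay system: CHO-derived RD-HGA16 cells with stable Gα16 and human TAAR1; timing: 17-24 h seeding, 75 min 37 °C dye, 30 min RT; read-out: % activation from peak over basal fluorescence ratio, DMSO-to-PEA scaled; measured by: kinetic Fluo-8 calcium fluorescence; benchmarks: low control DMSO, high control PEA (EC100); doses: 3 µM single concentration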
GalR3 antagonist = human GalR3 antagonism; hit rate 0.44% among 360,000; inhibition, % at 3 µM; O60755; HEK293 GalR3-CNG cAMP membrane potential fluorescence; galR3 body fused to GalR1 C-terminus;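 active means inhibition above the screen-wide average plus 3 SD, cut at about 13% in these data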;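 further: forskolin and galanin both at EC90 stimulate the cells; cAMP rise reported by CNG channel membrane potential dye signal; 0% = forskolin plus galanin with DMSO and 100% = forskolin alone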
OX1R antag-1 = antagonists of human orexin 1 receptor (OX1R); O43613; OX1R-expressing cells, FRET antagonist read-out; inhibition, % at 6.6 µM; hit rate 1.8% among 330,000; in the data active means inhibition mostly above about 38%, no sharp cut-off; inactive means mostly below about 40%;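 further: 0% = agonist challenge alone and 100% = reference antagonist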
TAAR1 antag = antagonists of human TAAR1; inhibition, % at 3 µM; AID 624466; CHO RD-HGA16 TAAR1, Fluo-8 calcium fluorescence, antagonist; Q96RJ0; hit rate 1.5% among 360,000;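 active means inhibition above a per-plate cutoff, the mean inhibition of test compounds on that plate plus 3 SD, cut at about 49% in these data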;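 further: 0% = DMSO plus EC80 beta-PEA response and 100% = DMSO alone without agonist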
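Test system – hTAAR1-expressing CHO RD-HGA16 cells, Gα16-coupled · Reagent – β-PEA at EC80 concentration, post-compound challenge · Compound dosing – 3 µM, single point · Timing – 140 s kinetic read after compound, 140 s after agonist · Detection – Fluo-8 intracellular calcium dye fluorescence, real-time kinetic reads · Control set – DMSO and EC80 PEA controls · Repeats – n of 1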
OX1R antag-2 = blocks the human orexin 1 receptor; O43613; hit rate 0.43% among 330,000; CHO/OX1R cells, Fluo-8 calcium fluorescence, orexin A; inhibition, % at 5 µM;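 active means inhibition above its plate's threshold, mean inhibition of all tested compounds on the plate plus 3 SD, cut at about 37% in these data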;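 further: 0% = orexin A challenge wells and 100% = SB-334867-A antagonist wells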
GalR3 antag conf = GalR3 (human) antagonism, confirmation. shares compounds with GalR3 antagonist. HEK293 GalR3 CNG cAMP biosensor, membrane potential fluorescence; galR3 fused to GalR1 carboxy tail; challenged with forskolin and galanin at EC90. inhibition, % at 3 µM. hit rate 59% among 1,600;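 active means inhibition above the primary screen's cutoff, the mean inhibition of all screened compounds plus 3 SD, cut at about 13% in these data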;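 further: 0% = forskolin plus galanin and 100% = forskolin alone with DMSO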
CNG parental = acts as nonspecific agonist in parental HEK-CNG cells. shares compounds with GalR3 antagonist. HEK293-CNG parental cells, cAMP membrane potential fluorescence; normalised: DMSO wells 0%, forskolin wells 100%. activation, % at 3 µM. hit rate 10% among 1,600; in the data active means activation above about 1.3%
An asterisk follows results filed as active; x = no result given.

SMILES	CHO parental Ca	TAAR1 agonist	GalR3 antagonist	OX1R antag-1	TAAR1 antag	OX1R antag-2	GalR3 antag conf	CNG parental
O=C(O)CCCCCCCCCCP(=O)(c1ccccc1)c1ccccc1	-10	-3	13*	15	3	-13	-2	0
O=C1COc2ccc(C(=O)COC(=O)Cc3ccc(Cl)cc3)cc2N1	-13	2	-3	20	3	-15	x	x
CC1CCC(=NO)C(=NO)C1 (configuration not stated)	x	1	-5	x	13	x	x	x
O=C(c1cccnc1Cl)N1CCOCC1	-8	4	13*	19	-15	-12	2	0
O=C(C1CCCN(S(=O)(=O)c2cccc3nsnc23)C1)N1CCCCCC1 (configuration not stated)	-14	0	0	36	18	1	x	x
COc1ccc(C(NC(=O)c2c(F)c(F)c(F)c(F)c2F)c2ccccc2)cc1 (configuration not stated)	-23	2	-10	15	-6	-6	x	x
CCNC(=O)N(C)[C@H]1C[C@H]2c3[nH]c4c(-c5ccc6c(c5)OCO6)cccc4c3CCN2C(=O)[C@H]1[C@H](C)O	x	7	-8	x	4	x	x	x
O=C(COC(=O)c1ccc(F)c(S(=O)(=O)N2CCOCC2)c1)NCCc1ccccc1	-9	0	1	23	-4	-17	x	x
CCCCn1c(-c2nonc2NC(=O)c2ccccc2Cl)nc2ccccc21	x	0	19*	x	-19	x	0	0
CS(=O)(=O)c1nc(-c2ccc(F)cc2)cc(C(F)(F)F)n1	x	4	26*	x	-1	x	25*	1
COc1cccc(C2=NN(C(=O)c3cccs3)C(O)(C(F)(F)F)C2)c1 (configuration not stated)	-41	1	13*	23	28	-34	3	1
Cc1csc2ncnc(NC3CCN(Cc4ccccc4)CC3)c12	2	2	96*	35	17	23	108*	0
COc1cc2c(cc1OC)-c1cc(Nc3ccc(N(C)C)cc3)nc(=O)n1CC2	-6	2	36*	5	-12	-12	55*	0
NC(=O)c1cc(Cc2ccccc2)sc1NC(=O)c1ccco1	-19	6	-4	26	-10	-15	x	x
CCS(=O)(=O)c1ccc(O)c(NC(=O)/C=C/c2ccccc2)c1	-4	2	13*	30	-11	7	0	0
Cc1cc(-c2ccccc2)cc(=O)[nH]1	x	6	19*	x	-22	x	12	0
CC(NC(=O)c1cc(COc2ccc3ncccc3c2)on1)c1ccc(F)cc1 (configuration not stated)	51*	26	29*	56	3	43*	86*	1
COc1ccc(CC2(CO)CCN(CC3=Cc4cc(Cl)ccc4OC3)CC2)cc1	64*	17	70*	70	11	43*	76*	2.2*
O=C(O)C1C2CCC(C2)C1C(=O)Nc1cc(F)ccc1F (configuration not stated)	-6	9	-5	8	1	-12	x	x
CC1CN(C(=O)Nc2cccc(C(F)(F)F)c2)CC(C)O1 (configuration not stated)	8	7	x	22	21	3	3	0
COc1cccc(C2C3=C(CC(C)(C)CC3=O)Nc3cc(OC)c(OC)cc32)c1 (configuration not stated)	-27	1	15*	35	-19	-31	23*	0

Assay outcomes (PubChem BioAssay)
